Results reported in ChEMBL document CHEMBL1132231, “New generation dopaminergic agents. 6. Structure-activity relationship studies of a series of 4-(aminoethoxy)indole and 4-(aminoethoxy)indolone derivatives based on the newly discovered 3-hydroxyphenoxyethylamine D2 template” (J Med Chem, 1999).

Assays:
[1] = target: D(2) dopamine receptor (Rattus norvegicus) (UniProt P61169); assay: Ratio of Dopamine D2 receptor (low)and Dopamine D2 receptor (high)
In short: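 Ratio Ki(low)/Ki(high). Ki(low) comes from displacement of 1 nM [3H]spiperone in striatal membranes with 1 mM GppNHp and NaCl, 37 °C for 5 min. […] Both Ki values derived by Cheng-Prusoff from nine concentrations in triplicate; the ratio serves as an estimate of intrinsic activity.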

D(2) dopamine receptor [2] = target: T1, D(2) dopamine receptor (Rattus norvegicus, UniProt P61169); assay: In vitro low binding affinity towards Dopamine receptor D2 by the displacement of [3H]spiperone radioligand in rat striatal membranes; type: cell membranes, Membrane
T1 sequence (P61169 whole entry): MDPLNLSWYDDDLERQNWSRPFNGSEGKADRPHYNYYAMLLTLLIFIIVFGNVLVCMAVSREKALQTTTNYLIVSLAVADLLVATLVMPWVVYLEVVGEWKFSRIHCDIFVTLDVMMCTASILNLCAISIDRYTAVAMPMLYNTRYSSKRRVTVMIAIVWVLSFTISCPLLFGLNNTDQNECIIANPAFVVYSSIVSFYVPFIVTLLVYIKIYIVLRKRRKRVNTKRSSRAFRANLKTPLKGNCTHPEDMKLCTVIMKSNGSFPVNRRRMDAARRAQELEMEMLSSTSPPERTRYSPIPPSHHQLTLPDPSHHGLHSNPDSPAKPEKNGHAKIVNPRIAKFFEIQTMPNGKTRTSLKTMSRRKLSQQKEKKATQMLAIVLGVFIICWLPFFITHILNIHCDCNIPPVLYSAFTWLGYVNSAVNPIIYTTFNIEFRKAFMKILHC

D(2) dopamine receptor [3] = target: T1, D(2) dopamine receptor; assay: In vitro high binding affinity towards Dopamine receptor D2 by the displacement of [3H]quinpirole radioligand in rat striatal membranes; type: cell membranes, Membrane
[4] = target: T2, Adrenergic receptor alpha-1 (Rattus norvegicus, UniProt P15823+P23944+P43140); assay: In vitro binding affinity towards alpha-1 adrenergic receptor by the displacement of [3H]prazosin radioligand in rat cortical homogenates
T2 sequence (P15823 whole entry): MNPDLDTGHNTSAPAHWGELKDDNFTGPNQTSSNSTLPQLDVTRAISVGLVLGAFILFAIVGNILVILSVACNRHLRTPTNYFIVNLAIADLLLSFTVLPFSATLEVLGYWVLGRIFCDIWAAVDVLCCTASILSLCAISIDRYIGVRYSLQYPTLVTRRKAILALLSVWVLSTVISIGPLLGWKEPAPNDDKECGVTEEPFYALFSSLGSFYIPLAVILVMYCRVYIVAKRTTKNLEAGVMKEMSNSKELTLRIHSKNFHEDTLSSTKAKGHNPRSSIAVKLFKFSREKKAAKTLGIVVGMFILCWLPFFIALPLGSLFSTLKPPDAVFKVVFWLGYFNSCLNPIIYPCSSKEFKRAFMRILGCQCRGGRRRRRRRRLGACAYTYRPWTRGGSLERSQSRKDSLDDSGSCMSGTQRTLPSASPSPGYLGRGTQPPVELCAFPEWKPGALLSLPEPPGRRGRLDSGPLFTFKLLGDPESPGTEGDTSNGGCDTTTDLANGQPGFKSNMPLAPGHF
T2 sequence (P23944 whole entry): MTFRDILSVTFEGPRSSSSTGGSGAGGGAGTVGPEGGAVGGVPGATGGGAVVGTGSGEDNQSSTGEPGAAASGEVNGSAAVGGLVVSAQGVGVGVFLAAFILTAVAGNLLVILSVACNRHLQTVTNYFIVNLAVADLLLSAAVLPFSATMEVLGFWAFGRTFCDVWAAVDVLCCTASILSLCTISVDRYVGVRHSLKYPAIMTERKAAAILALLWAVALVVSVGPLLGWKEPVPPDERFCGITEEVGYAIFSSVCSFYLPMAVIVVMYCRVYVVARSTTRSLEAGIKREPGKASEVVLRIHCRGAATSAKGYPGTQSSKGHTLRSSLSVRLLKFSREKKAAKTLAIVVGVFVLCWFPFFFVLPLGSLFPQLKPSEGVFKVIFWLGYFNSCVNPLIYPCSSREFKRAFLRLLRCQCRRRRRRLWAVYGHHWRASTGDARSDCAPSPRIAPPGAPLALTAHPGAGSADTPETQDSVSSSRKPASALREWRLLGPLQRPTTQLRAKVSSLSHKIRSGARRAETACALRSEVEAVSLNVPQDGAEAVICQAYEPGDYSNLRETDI
T2 sequence (P43140 whole entry): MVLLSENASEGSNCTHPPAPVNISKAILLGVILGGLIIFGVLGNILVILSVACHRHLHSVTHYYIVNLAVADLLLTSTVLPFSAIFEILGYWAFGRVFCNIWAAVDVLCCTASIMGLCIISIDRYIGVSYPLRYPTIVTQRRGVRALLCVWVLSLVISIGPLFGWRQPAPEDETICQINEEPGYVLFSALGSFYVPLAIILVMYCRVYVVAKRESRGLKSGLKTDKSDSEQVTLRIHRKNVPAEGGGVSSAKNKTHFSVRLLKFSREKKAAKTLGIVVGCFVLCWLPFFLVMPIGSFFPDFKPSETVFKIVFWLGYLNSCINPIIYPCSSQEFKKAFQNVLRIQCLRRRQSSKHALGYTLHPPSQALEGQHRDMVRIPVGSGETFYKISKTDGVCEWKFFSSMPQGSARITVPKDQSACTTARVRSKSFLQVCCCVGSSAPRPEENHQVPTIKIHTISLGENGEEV
In short: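 Rat cortical homogenates labelled with [3H]prazosin (0.2 nM), incubated 30 min at 25 °C. Stopped with cold 50 mM Tris pH 7.4, then rapid filtration. Triplicate, at least eight concentrations. Nonlinear regression gave IC50, converted to apparent Ki by Cheng-Prusoff. Means of at least two experiments ± SEM; values without SEM are single determinations.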

[5] = target: T3, 5-hydroxytryptamine receptor 1A (Rattus norvegicus, UniProt P19327); assay: The compound was tested for binding affinity on [3H]8-OH-DPAT as specific ligand on 5-hydroxytryptamine 1A receptor in rat hippocampus; type: tissue-based
T3 sequence (P19327 whole entry): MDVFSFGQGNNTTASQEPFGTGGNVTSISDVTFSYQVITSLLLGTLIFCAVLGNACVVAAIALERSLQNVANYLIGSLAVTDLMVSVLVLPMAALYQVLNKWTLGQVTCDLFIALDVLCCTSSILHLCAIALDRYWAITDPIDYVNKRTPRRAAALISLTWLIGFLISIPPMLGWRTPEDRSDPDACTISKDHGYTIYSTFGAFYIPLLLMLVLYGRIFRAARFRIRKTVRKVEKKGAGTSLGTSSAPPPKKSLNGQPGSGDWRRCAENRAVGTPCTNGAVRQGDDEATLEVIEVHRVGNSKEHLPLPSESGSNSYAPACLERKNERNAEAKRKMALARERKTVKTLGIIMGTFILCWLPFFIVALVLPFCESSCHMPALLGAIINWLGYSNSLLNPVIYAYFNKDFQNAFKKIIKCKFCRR
In short: (§1)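 Rat hippocampal homogenates labelled with [3H]-8-OH-DPAT (1.8 nM), incubated 10 min at 37 °C. Stopped with cold 50 mM Tris pH 7.7. Test compounds run in triplicate at at least eight concentrations. IC50 found by nonlinear regression and converted to apparent Ki by Cheng-Prusoff. Ki values are means of at least two experiments ± SEM; values without SEM are single determinations.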

[6] = target: T3, 5-hydroxytryptamine receptor 1A; assay: In vitro binding affinity towards 5-hydroxytryptamine 1A r receptor by the displacement of [3H]8-OH-DPAT radioligand in rat hippocampal homogenates; type: tissue-based, Hippocampus; in short: as §1

Chain of D(2) dopamine receptor (Rattus norvegicus) (P61169 whole entry): as the sequence (P61169 whole entry) above

| Ratio [1] | Ki (D(2) dopamine receptor [2]) | Ki (D(2) dopamine receptor [3]) | Ki [4] | Ki [5] | Ki [6] | Compound |
| --- | --- | --- | --- | --- | --- | --- |
| 4 | 39.3 nM | 9.7 nM | 675 nM | 18 nM |  | c1ccc(CNCCOc2cccc3[nH]ccc23)cc1 |
| 6 | 16.6 nM | 3 nM | 60 nM | 30 nM |  | O=C(c1c[nH]c2cccc(OCCNCc3ccccc3)c12)C(F)(F)F |
| 3 | 15.7 nM | 4.8 nM | 8.5 nM |  | 0.5 nM | Clc1c[nH]c2cccc(OCCNCCCCc3ccccc3)c12 |
